# In publication PMC7214649 (Clinical and Translational Science, 2020):
# pIC50: −log10 of the molar value. Like-named read-outs stand apart in the source and are kept apart here.
# Key:
# [1] = type: in vivo, human
# P-gp [2] = target: T1, P-gp (Homo sapiens, UniProt P08183); type: in vivo
# P-gp [3] = target: T1, P-gp; conditions: single dose venetoclax 100 mg, female healthy volunteers; cited from earlier work
# [4] = cited from earlier work
# [5] = type: in vivo, human; remark: listed apart in the source
# CYP3A = assay: Ritonavir-venetoclax drug interaction study, observed exposure ratios; type: in vivo, human
# Outline: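 20 female subjects, […], all drugs given orally; serial blood sampling for plasma levels of both the test compound and the CYP3A inhibitor. Validated assays had LLOQ 2.11 ng/mL (test compound) and 9.73 ng/mL (inhibitor), bias -4.7% to 7.1%, and CV 1.6% to 9.6%. Ratio is Cmax or AUC on coadministration over dosing alone; AUC96 runs 0–96 h postdose.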
# [6] = fed conditions; cited from earlier work
# [7] = Cohort 1: venetoclax 10 mg with single dose ritonavir 50 mg vs venetoclax alone, period 1 day 1 vs period 2 day 1
# [8] = Cohort 2: venetoclax 10 mg with single dose ritonavir 100 mg vs venetoclax alone, period 1 day 1 vs period 2 day 1
# [9] = Cohort 3: venetoclax 10 mg with ritonavir 50 mg q.d. for 11 days vs venetoclax alone, multiple-dose effect, period 1 day 1 vs period 2 day 11
# T1 sequence (P08183 whole entry): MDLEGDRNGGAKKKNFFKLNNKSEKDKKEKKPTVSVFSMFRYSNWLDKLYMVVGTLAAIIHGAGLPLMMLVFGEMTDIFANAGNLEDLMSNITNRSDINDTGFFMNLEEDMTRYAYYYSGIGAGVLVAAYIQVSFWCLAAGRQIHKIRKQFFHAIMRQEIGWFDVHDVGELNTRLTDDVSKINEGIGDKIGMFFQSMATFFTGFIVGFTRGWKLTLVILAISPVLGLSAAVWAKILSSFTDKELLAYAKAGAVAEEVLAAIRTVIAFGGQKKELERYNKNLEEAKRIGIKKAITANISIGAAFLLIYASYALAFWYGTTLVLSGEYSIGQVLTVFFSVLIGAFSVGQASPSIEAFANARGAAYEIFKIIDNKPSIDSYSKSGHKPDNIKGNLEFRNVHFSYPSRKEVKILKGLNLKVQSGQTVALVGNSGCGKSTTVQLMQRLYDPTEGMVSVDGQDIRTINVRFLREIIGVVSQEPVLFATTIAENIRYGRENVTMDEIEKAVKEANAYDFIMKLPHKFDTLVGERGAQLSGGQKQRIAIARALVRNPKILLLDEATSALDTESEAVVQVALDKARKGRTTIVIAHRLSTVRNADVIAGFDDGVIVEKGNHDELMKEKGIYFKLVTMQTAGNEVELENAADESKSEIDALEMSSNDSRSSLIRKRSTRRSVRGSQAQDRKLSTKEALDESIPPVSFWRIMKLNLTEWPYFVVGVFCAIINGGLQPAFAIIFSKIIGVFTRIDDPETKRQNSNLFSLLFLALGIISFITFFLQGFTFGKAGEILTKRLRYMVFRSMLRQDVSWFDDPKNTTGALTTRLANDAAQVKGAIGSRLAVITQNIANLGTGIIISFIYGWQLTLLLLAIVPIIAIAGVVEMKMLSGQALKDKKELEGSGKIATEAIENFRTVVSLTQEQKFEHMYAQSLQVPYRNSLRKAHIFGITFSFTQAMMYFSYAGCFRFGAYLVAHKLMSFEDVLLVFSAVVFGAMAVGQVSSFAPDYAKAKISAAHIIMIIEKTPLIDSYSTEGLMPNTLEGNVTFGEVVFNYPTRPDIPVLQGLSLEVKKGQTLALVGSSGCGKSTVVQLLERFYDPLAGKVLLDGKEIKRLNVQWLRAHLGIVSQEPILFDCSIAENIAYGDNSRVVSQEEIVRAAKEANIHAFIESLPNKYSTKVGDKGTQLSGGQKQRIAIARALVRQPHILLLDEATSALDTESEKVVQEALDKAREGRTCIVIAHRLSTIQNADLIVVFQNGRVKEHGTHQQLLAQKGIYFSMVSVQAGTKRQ
compound,measurement,setting,value
C[C@H]1O[C@@H](O[C@H]2[C@@H](O)C[C@H](O[C@H]3[C@@H](O)C[C@H](O[C@H]4CC[C@@]5(C)[C@H](CC[C@@H]6[C@@H]5C[C@@H](O)[C@]5(C)[C@@H](C7=CC(=O)OC7)CC[C@]65O)C4)O[C@@H]3C)O[C@@H]2C)C[C@H](O)[C@@H]1O [digoxin],CL BSV (between subject variability),[1]; VEN-DIG model,12.3 %CV
same,V2 BSV (between subject variability),[1]; VEN-DIG model,28.9 %CV
same,ALAG (absorption lag time),[1]; VEN-DIG model final estimate,0.536 h
same,Fe (fraction of administered drug excreted into the urine),[1]; VEN-DIG model final estimate,0.438%
same,Ka (first-order absorption rate constant),[1]; VEN-DIG model final estimate,0.777 h⁻¹
same,V2 (volume of central compartment),[1]; VEN-DIG model final estimate,150 L
same,V3 (volume of peripheral compartment),[1]; VEN-DIG model final estimate,592 L
same,clearance,"[1]; female, human, plasma, oral",262 mL/min
same,increase of digoxin bioavailability,P-gp [2]; with venetoclax,8%
same,changes in digoxin half-life or renal clearance,P-gp [3],no changes
same,increase in digoxin AUC,P-gp [3],9%
same,increase in digoxin Cmax,P-gp [3],35%
same,absolute bioavailability,[4],~ 80%
CC(C)c1nc(CN(C)C(=O)N[C@H](C(=O)N[C@@H](Cc2ccccc2)C[C@H](O)[C@H](Cc2ccccc2)NC(=O)OCc2cncs2)C(C)C)cs1 [ritonavir],CL BSV (between subject variability),[5]; RTV-VEN model,17.9 %CV
same,V2 BSV (between subject variability),[5]; RTV-VEN model,54.7 %CV
same,V2 (volume of central compartment),[5]; RTV-VEN model final estimate,30.7 L
same,Ka (absorption rate constant),"[5]; RTV-VEN model final estimate, first-order absorption",1.17 day⁻¹
"CC1(C)CCC(CN2CCN(c3ccc(C(=O)NS(=O)(=O)c4ccc(NCC5CCOCC5)c([N+](=O)[O-])c4)c(Oc4cnc5[nH]ccc5c4)c3)CC2)=C(c2ccc(Cl)cc2)C1 [venetoclax, Venetoclax]","AUCinf ratio, Observed Central value",CYP3A; [7],6.1
same,"Cmax ratio, Observed Central value",CYP3A; [7],2.4
same,"AUCinf ratio, Observed Central value",CYP3A; [8],8.1
same,"Cmax ratio, Observed Central value",CYP3A; [8],2.3
same,"AUC96 ratio, Observed Central value",CYP3A; [9],7.9
same,"Cmax ratio, Observed Central value",CYP3A; [9],2.4
same,CL BSV (between subject variability),[5]; RTV-VEN model,32.6 %CV
same,T50 BSV (between subject variability),[5]; RTV-VEN model,26.1 %CV
same,V2 BSV (between subject variability),[5]; RTV-VEN model,64 %CV
same,V2 (volume of central compartment),[5]; RTV-VEN model final estimate,26.8 L
same,V3 (volume of peripheral compartment),[5]; RTV-VEN model final estimate,83.5 L
same,Kamax (maximum absorption rate constant),"[5]; RTV-VEN model final estimate, time-dependent absorption",4.76 day⁻¹
same,γ (shape factor),"[5]; RTV-VEN model, fixed, estimated value from venetoclax combined data",5 (fixed ^*)
same,CL BSV (between subject variability),[1]; VEN-DIG model,22 %CV
same,ALAG (absorption lag time),[1]; VEN-DIG model final estimate,1.72 h
same,Ka (first-order absorption rate constant),[1]; VEN-DIG model final estimate,0.209 h⁻¹
same,V2 (volume of central compartment),[1]; VEN-DIG model final estimate,19.1 L
same,V3 (volume of peripheral compartment),[1]; VEN-DIG model final estimate,25.4 L
same,pIC50,P-gp [2],6.42
same,half-life,[6],~ 15 hours
